The nature of assay [1]: S. cerevisiae growth inhibition in permissive medium (OD615), pilot counter-assay for S. cerevisiae lifespan shortening project, permissive growth control (AID 705;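 active = growth inhibition above 25% in both replicates, a cutoff set 3 SD above the mean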). Conditions: OD615, 24 h, at 10 µM, active compounds read high. The method, boiled down:
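System: engineered DeaD yeast; Medium: permissive raffinose/galactose medium; Compound dosing: 10 µM single dose, 0.25% DMSO; Incubation: 4 h cell pre-growth, 24 h exposure at 30 °C; Technique: OD at 615 nm; Evaluation: growth inhibition from lowered OD615 after 24 h.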

Assay [2] can be described thus: S. cerevisiae growth inhibition in restrictive medium, OD615, pilot screen, restrictive growth control, yeast lifespan reduction project (AID 706;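 active = growth inhibition above a set limit, 3 SD over mean compound inhibition, in both replicates, cut at about 43% in these data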;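 note: modified DeaD lifespan yeast strain shifted to restrictive glucose medium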). Conditions: OD615, 48 h, at 10 µM, active compounds read high. The gist of the method: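 Material: modified S. cerevisiae; buffer or medium: CSMM-D glucose medium; doses: one concentration, 10 µM final, 0.25% DMSO; incubation: 48 h compound exposure at 30 °C; detection: optical density at 615 nm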

Assay [3] in a line: doxorubicin toxicity protection in MRP-1 cells – H69AR cells, CellTiter-Glo, duplicate, MRP-1 activator project, pilot screen (AID 807;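 active = viability increase at or above a cutoff of the median across tested compounds plus 3 SD, cut at about 8.5% in these data, passing the limit was not always enough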;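 note: compound pretreatment 18-22 h then 72 h combined with doxorubicin; 0% = doxorubicin alone and 100% = vehicle without doxorubicin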). The settings on record: H69AR viability with doxorubicin, CellTiter-Glo luminescence; at 10 µM; active compounds read high.
Assay [4] is described as follows: viability of HCT116 without oncogenic beta-catenin – human colon tumor cells, pilot screen (AID 823;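 active = cell viability at or below a set limit in both duplicate runs, the limit being the all-compound median minus 4 SD, cut at about 23% in these data, passing the limit was not always enough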;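 note: 0% = wells killed by 20 µM Hyamine and 100% = untreated DMSO cell wells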). Conditions: HCT116 beta-catenin knockout viability, CellTiter-Glo, 60 h; at 10 µM; active compounds read low. On the technique in general: Cellular ATP, detected with luciferase, serves as a proxy for viable cell number.
Assay [5] can be described thus: viability of PTEN-null HCT116 cells – cell-based, HCT116 clonal line, CellTiter-Glo, pilot screen (AID 824;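 active = viability at or below 27.92% in each of two runs, the all-compound median minus 4 SD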;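 note: 0% = 20 µM Hyamine control and 100% = vehicle cell control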). Conditions: HCT116 PTEN-deleted viability, 60 h, at 10 µM, active compounds read low.
Assay [6] is described as follows: RAM pathway blockade in budding yeast – dse1pr::URA3 reporter, 5-FOA selection, pilot screen (AID 869).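 Note: 0% = DMSO wells with no growth and 100% = 10 µM 1-NA-PP1 with full growth; RAM network block rescues cells from 5-FOA so hits raise OD615 growth.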 Conditions: S. cerevisiae dse1pr::URA3 5-FOA growth, OD615, 2 d; at 10 µM; active compounds read high; strain carries analog-sensitive mutant Cbk1 kinase.
Assay [7] can be described thus: RAM signaling pathway blockade in yeast – S. cerevisiae, Pdr1DBD-CYC8 efflux-inhibited sensitized strain, primary screen (AID 1298;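 active = RAM network inhibition above 8.4% in each of two replicates, 3 SD over the compound average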;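 note: 0% = DMSO untreated cells without growth and 100% = 10 µM 1-NA-PP1 full growth; higher means more yeast growth rescued from 5-FOA killing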). Conditions: S. cerevisiae cbk1-as DSE1-URA3 strain, 5-FOA growth OD615, 2 d; at 50 µM; active compounds read high.

The structures appear in SMILES notation. A number with no mark means an inactive call. Results filed as inconclusive are left out. Calls of active or inactive are those of the source.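 Rule for the calls, unless noted: active = inhibition over a set limit, the all-compound mean plus 3 SD, in both replicate runs; inconclusive = over that limit in just one replicate run; inactive = at or under that limit in both runs.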

One may read the viability as a read-out of living cells in per cent, often relative to untreated cells. As a reminder, the inhibition is the share of the control response that was lost under treatment.

For the molecule `Cc1nc2ccccc2n1-c1ccccc1`, the figures for the growth inhibition in assay [1] and in assay [2] were -0.46% and 10.2%, respectively. For the same molecule, the viability increase in assay [3] was 0.08%. Also, the viability is 89.1% in assay [4] and 96.4% in assay [5]. For the same molecule, in assay [6], the inhibition is 0.185%. Also, in assay [7], the RAM network inhibition is 4.25%.

`CCOC(=O)COc1ccc2cc(C(=O)OCC)c(=O)oc2c1`: the figures for the growth inhibition in assay [1] and in assay [2] were -4.38% and -13.8%, respectively. Besides, in assay [3], the viability increase is -0.91%. Besides, the results for the viability in assay [4] and in assay [5] were 103% and 96.2%, respectively. Also, the inhibition in assay [6] is 1.7%. Moreover, the RAM network inhibition in assay [7] is 2%.

For `O=C(O)CCSc1nnc(-c2ccccc2)n1-c1ccccc1`, the growth inhibition was 4.3% in assay [1] and 50.6% (active) in assay [2]. Also, the viability increase in assay [3] was 0.8%. Also, the results for the viability in assay [4] and in assay [5] were 94.4% and 98.3%, respectively. In addition, in assay [6], the inhibition was 1.48%. The RAM network inhibition in assay [7] is 0.72%.

`O=C(NC1CCCCCCC1)C1CCC(CNc2c(N3CCCC3)c(=O)c2=O)CC1` (stereo not given): the growth inhibition in assay [1] was -6.82%; in assay [2], 0.64%. For the same molecule, the viability increase in assay [3] is 0.87%. Moreover, the viability in assay [4] is 91.6%; in assay [5], 96%. Moreover, the inhibition in assay [6] was 0.85%. The RAM network inhibition in assay [7] is 4.83%.

As to `O=C(O)c1cc(-c2ccc(Cl)cc2)n[nH]1`, the growth inhibition in assay [1] was -6.99%; in assay [2], 0.335%. Moreover, the viability increase in assay [3] is -0.39%. Moreover, the viability was 100% in assay [4] and 96% in assay [5]. In assay [6], the inhibition is 0.27%. For the same molecule, the RAM network inhibition in assay [7] was 0.61%.

Consider `c1ccc(N2CCOCC2)c(Nc2nc3ccccc3n3cnnc23)c1`, for which the growth inhibition was -8.77% in assay [1] and -1.25% in assay [2]. Besides, in assay [3], the viability increase is -2.57%. The viability in assay [4] is 66.3%; in assay [5], 49.1%. Moreover, in assay [6], the inhibition was 1.02%. The RAM network inhibition in assay [7] was 9.05%.

Consider `O=C(COc1ccc(S(=O)(=O)NC2CCCCC2)cc1)Nc1ccc2c(c1)OCCO2`, for which the growth inhibition in assay [1] was -2.47%; in assay [2], 4.23%. In addition, the viability increase in assay [3] was -2.05%. Further, the viability is 84% in assay [4] and 70.8% in assay [5]. For the same molecule, the inhibition in assay [6] is 2.25%. The RAM network inhibition in assay [7] is 5.01%.

Consider `CCn1c(-c2ccc(N)cc2)nc2ccccc21`, for which the growth inhibition is -7.32% in assay [1] and 7.48% in assay [2]. Also, the viability increase in assay [3] was -3.43%. The viability in assay [4] was 103%; in assay [5] it was 83.5%. Besides, in assay [6], the inhibition is 1.18%. In assay [7], the RAM network inhibition is 0.72%.

For the molecule `O=C(NCCO)c1ccc(-c2nnc(N3CCOCC3)c3ccccc23)cc1`, the figures for the growth inhibition in assay [1] and in assay [2] were -8.54% and -14.4%, respectively. Further, the viability increase in assay [3] is 0.15%. Further, the figures for the viability in assay [4] and in assay [5] were 89.1% and 89.6%, respectively. Also, the inhibition in assay [6] is 0.425%. Besides, the RAM network inhibition in assay [7] is 3.24%.

For `Cc1cc(O)c(C=Nc2cccc(Cl)c2)c(=O)o1`, the growth inhibition was 4.66% in assay [1] and 4.37% in assay [2]. Also, the viability increase in assay [3] is -3.17%. The values for the viability in assay [4] and in assay [5] were 102% and 94.1%, respectively. Besides, the inhibition in assay [6] is 3.11%. Moreover, in assay [7], the RAM network inhibition is -0.93%.

With `O=C(CC(c1ccccc1)c1ccccc1O)NCCN1CCOCC1` (stereo not given), the results for the growth inhibition in assay [1] and in assay [2] were 0.155% and -2.5%, respectively. Moreover, the viability increase in assay [3] is -2.74%. Moreover, the viability is 102% in assay [4] and 95.6% in assay [5]. The inhibition in assay [6] was 3.25%. The RAM network inhibition in assay [7] is 2.36%.

Regarding `O=C(Cn1nc(Cc2cccnc2)c2ccccc2c1=O)N1CCN(c2ccccn2)CC1`, the figures for the growth inhibition in assay [1] and in assay [2] were 4.64% and 2.73%, respectively. The viability increase in assay [3] is 0.48%. Besides, the viability in assay [4] is 94.8%; in assay [5], 100%. Besides, the inhibition in assay [6] was 0.985%. Moreover, the RAM network inhibition in assay [7] is -0.56%.

On to `Cn1c(=O)c2nc(-c3ccc(Cl)cc3Cl)oc2c2ccccc21`, for which the growth inhibition in assay [1] is -12.5%; in assay [2] it was -0.105%. The viability increase in assay [3] is -3.1%. Moreover, the viability is 81.1% in assay [4] and 77.6% in assay [5]. In addition, the inhibition in assay [6] is 2.31%. For the same molecule, the RAM network inhibition in assay [7] is 3.74%.

For `O=C(Cc1c(F)cccc1Cl)c1ccc(O)cc1O`, the growth inhibition in assay [1] was -10.5%; in assay [2], -0.825%. The viability increase in assay [3] is -0.88%. Further, the values for the viability in assay [4] and in assay [5] were 99.8% and 100%, respectively. In assay [6], the inhibition is 0.3%. Further, the RAM network inhibition in assay [7] is -1.74%.

As to `CCCSc1nnc(Cn2c(=O)sc3ccccc32)n1-c1ccccc1`, the growth inhibition in assay [1] is -9.77%; in assay [2], 3.11%. In addition, the viability increase in assay [3] was 1.4%. Further, the results for the viability in assay [4] and in assay [5] were 92.6% and 81.3%, respectively. For the same molecule, the inhibition in assay [6] is 3.3%. Also, in assay [7], the RAM network inhibition was 11%.

Consider `O=C(NC1CCCCCCC1)c1c(O)c2ccccc2[nH]c1=O`, for which the growth inhibition was -3.12% in assay [1] and 8.01% in assay [2]. For the same molecule, the viability increase in assay [3] is -4.23%. Moreover, the viability in assay [4] is 91.6%; in assay [5], 92.5%. In addition, in assay [6], the inhibition is 2.4%. For the same molecule, the RAM network inhibition in assay [7] is -0.37%.

Regarding `COCc1cc(C)nc(N2CCN(c3ccccc3)CC2)c1C#N`, the growth inhibition is -15.6% in assay [1] and -7.64% in assay [2]. Besides, the viability increase in assay [3] is 0.13%. Further, the results for the viability in assay [4] and in assay [5] were 86.3% and 81.9%, respectively. The inhibition in assay [6] was 2.28%. The RAM network inhibition in assay [7] was 6.31%.

In the case of `CCc1c(C)sc(NC(=O)c2cc(C3CC3)on2)c1C#N`, the growth inhibition in assay [1] is -7.33%; in assay [2] it was 15%. The viability increase in assay [3] was 1.11%. Also, the figures for the viability in assay [4] and in assay [5] were 99% and 102%, respectively. For the same molecule, the inhibition in assay [6] was 3.36%. In addition, the RAM network inhibition in assay [7] is -0.84%.

Turning to `O=C(c1cnn2c(C(F)(F)F)cc(-c3ccco3)nc12)N1CCCCCC1`, the growth inhibition is -14.5% in assay [1] and -11.4% in assay [2]. For the same molecule, the viability increase in assay [3] is -4.15%. Further, the results for the viability in assay [4] and in assay [5] were 91.3% and 91.5%, respectively. In addition, the inhibition in assay [6] was 0.705%. In assay [7], the RAM network inhibition is 1.5%.

With `CC1=Nc2ccc(C)cc2N(Cc2ccccc2)C(=O)C1`, the values for the growth inhibition in assay [1] and in assay [2] were -10.2% and -5.19%, respectively. Also, in assay [3], the viability increase is 0.47%. For the same molecule, the viability in assay [4] was 101%; in assay [5] it was 93.8%. The inhibition in assay [6] is 0.545%. Also, the RAM network inhibition in assay [7] is 2.83%.

For the molecule `CCCC(=O)C1=C(O)C(C(=O)OC)C(C)(C)CC1=NC` (stereo not given), the growth inhibition is -14.5% in assay [1] and -12.3% in assay [2]. Further, the viability increase in assay [3] is 0.12%. The viability in assay [4] was 95.3%; in assay [5] it was 94.9%. Also, the inhibition in assay [6] is 0.54%. In addition, the RAM network inhibition in assay [7] was 0.46%.

Turning to `CCc1ccccc1NC(=O)c1onc(C)c1Cl`, the growth inhibition in assay [1] was -5.87%; in assay [2] it was 1.99%. In addition, in assay [3], the viability increase is -0.41%. In addition, the viability in assay [4] is 108%; in assay [5], 97.7%. For the same molecule, the inhibition in assay [6] is 2.18%. For the same molecule, in assay [7], the RAM network inhibition is -1.13%.

As for `CCC(C)NC(=O)c1ccc(NC(=O)C2CCCO2)cc1` (stereo not given), the growth inhibition in assay [1] was -6.02%; in assay [2] it was -6.03%. In addition, the viability increase in assay [3] was 3.38%. In addition, the viability in assay [4] and in assay [5] was 100% each time. In addition, in assay [6], the inhibition is 4.56%. Moreover, the RAM network inhibition in assay [7] is 1.78%.

As for `O=C(c1cnccn1)N(c1ccccc1)C1(C(=O)NC2CCCCC2)CCCCC1`, the growth inhibition in assay [1] was -6.44%; in assay [2] it was -1.08%. In addition, in assay [3], the viability increase was -0.6%. The viability in assay [4] was 96.9%; in assay [5], 90.7%. The inhibition in assay [6] was 1.06%. In assay [7], the RAM network inhibition was 1.62%.

In the case of `CCOC(=O)C1=C(C)N=c2s/c(=C\C(=O)OC)c(=O)n2C1c1ccc(OC)cc1` (stereo not given), the growth inhibition is -2.88% in assay [1] and 11.6% in assay [2]. In addition, the viability increase in assay [3] was -2.64%. The viability in assay [4] is 100%; in assay [5], 101%. In addition, the inhibition in assay [6] is 1.73%. Besides, in assay [7], the RAM network inhibition is 4.95%.
